Data from ChEMBL document CHEMBL1138952 (Bioorg Med Chem Lett, 2006).
pIC50, pKi: −log10 of the molar value. Each block holds one molecule with its values, some of them ahead of it.

Key:
Coagulation factor X [1] = target: Coagulation factor X (Homo sapiens, UniProt P00742); test: Binding affinity to human f10a
[2] = Activity in human plasma by aPTT assay; format: functional
Canis familiaris [3] = test: (§1) Half life in dog at 0.5 mg/kg, iv and 0.2 mg/kg, po; format: ADME, organism-based, Canis lupus familiaris; conditions: in vivo
Method in brief: (§2)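 Dogs received the compounds as TFA salts in a cassette (N-in-1) format, 0.5 mg/kg intravenously and 0.2 mg/kg orally (n = 2), and pharmacokinetic profiles were determined.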

Canis familiaris [4] = test: (§3) Volume of distribution in dog at 0.5 mg/kg, iv and 0.2 mg/kg, po; format: ADME, organism-based, Canis lupus familiaris; conditions: in vivo; method in brief: as §2
[5] = target: T1, Coagulation factor VII/tissue factor (Homo sapiens) (UniProt P08709+P13726); test: Activity in human plasma by PT assay; format: functional, cell-free
Method in brief: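 In vitro clotting assays (PT, aPTT) were run in human plasma.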

[6] = Protein binding in rabbit; format: ADME, Oryctolagus cuniculus; conditions: plasma, read-out: PPB (converted)
Coagulation factor IX = Coagulation factor IX (Homo sapiens, UniProt P00740); test: Binding affinity to f9a
Coagulation factor X [7] = target: T2, Coagulation factor X (Oryctolagus cuniculus, UniProt O19045); test: Binding affinity to rabbit f10a
T2 sequence (O19045 whole entry): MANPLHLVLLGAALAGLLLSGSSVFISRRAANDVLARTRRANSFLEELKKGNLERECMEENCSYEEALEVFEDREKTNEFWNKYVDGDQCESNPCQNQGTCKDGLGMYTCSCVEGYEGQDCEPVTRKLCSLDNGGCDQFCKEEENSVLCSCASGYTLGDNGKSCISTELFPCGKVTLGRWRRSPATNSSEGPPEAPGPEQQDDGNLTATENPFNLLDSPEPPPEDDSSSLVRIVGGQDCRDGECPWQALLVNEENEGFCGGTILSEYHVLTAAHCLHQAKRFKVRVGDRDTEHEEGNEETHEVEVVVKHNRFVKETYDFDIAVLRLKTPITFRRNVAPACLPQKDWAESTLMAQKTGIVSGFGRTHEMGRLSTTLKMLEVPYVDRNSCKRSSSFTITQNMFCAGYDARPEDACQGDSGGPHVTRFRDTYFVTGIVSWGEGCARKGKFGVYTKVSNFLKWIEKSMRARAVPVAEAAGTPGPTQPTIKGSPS

Prothrombin = Prothrombin (Homo sapiens, UniProt P00734); test: Binding affinity to thrombin
[8] = target: Urokinase-type plasminogen activator (Homo sapiens, UniProt P00749); test: Binding affinity to urokinase
Trypsin = Trypsin (Homo sapiens, UniProt P07477+P07478+P35030); test: Binding affinity to trypsin; format: protein assay
[9] = target: Vitamin K-dependent protein C (Homo sapiens, UniProt P04070); test: Binding affinity to aPC
Plasminogen = Plasminogen (Homo sapiens, UniProt P00747); test: Binding affinity to plasmin
[10] = target: Tissue-type plasminogen activator (Homo sapiens, UniProt P00750); test: Binding affinity to tPA
Coagulation factor VII = target: T3, Coagulation factor VII (Homo sapiens, UniProt P08709); test: Binding affinity to f7a
T3 sequence (P08709 whole entry): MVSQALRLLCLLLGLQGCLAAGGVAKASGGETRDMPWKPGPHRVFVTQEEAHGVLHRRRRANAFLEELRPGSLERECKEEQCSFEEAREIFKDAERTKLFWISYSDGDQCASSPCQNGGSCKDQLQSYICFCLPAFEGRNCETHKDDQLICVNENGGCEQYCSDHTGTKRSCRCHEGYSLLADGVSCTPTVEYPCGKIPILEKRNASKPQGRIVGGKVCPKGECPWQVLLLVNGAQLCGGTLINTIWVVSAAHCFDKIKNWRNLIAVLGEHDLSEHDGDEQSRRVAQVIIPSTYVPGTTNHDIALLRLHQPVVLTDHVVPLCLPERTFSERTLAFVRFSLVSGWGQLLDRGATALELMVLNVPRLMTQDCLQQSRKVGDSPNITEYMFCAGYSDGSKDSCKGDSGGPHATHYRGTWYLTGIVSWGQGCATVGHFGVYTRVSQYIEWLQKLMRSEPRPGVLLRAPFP

Chymotrypsinogen B = Chymotrypsinogen B (Homo sapiens, UniProt P17538); test: Binding affinity to chymotrypsin
Oryctolagus cuniculus [11] = test: Inhibition of thrombus formation in iv dosed rabbit arterio-venous shunt model; format: functional, organism-based
[12] = as §1; format: ADME, organism-based, Canis lupus familiaris; conditions: in vivo; method in brief: as §2
[13] = as §3; format: ADME, organism-based, Canis lupus familiaris; conditions: in vivo, read-out: Vdss; method in brief: as §2
[14] = Clearance in dog at 0.5 mg/kg, iv and 0.2 mg/kg, po; format: ADME, organism-based, Canis lupus familiaris; conditions: in vivo
[15] = Apparent permeability in Caco-2 cells; format: ADME, cell-based; conditions: human
[16] = Oral bioavailability in dog at 0.5 mg/kg, iv and 0.2 mg/kg, po; format: ADME, organism-based, Canis lupus familiaris; conditions: in vivo; method in brief: as §2
[17] = target: T1, Coagulation factor VII/tissue factor (Homo sapiens); test: Activity in rabbit plasma by PT assay; format: functional, cell-free; conditions: Oryctolagus cuniculus, target entry is the homologue from another species
Oryctolagus cuniculus [18] = test: Inhibition of thrombus formation in rabbit arterio-venous shunt model at 4.6 umol/kg/h, iv; format: functional, organism-based

Sequence of Plasminogen (P00747 97-580 limits assumed): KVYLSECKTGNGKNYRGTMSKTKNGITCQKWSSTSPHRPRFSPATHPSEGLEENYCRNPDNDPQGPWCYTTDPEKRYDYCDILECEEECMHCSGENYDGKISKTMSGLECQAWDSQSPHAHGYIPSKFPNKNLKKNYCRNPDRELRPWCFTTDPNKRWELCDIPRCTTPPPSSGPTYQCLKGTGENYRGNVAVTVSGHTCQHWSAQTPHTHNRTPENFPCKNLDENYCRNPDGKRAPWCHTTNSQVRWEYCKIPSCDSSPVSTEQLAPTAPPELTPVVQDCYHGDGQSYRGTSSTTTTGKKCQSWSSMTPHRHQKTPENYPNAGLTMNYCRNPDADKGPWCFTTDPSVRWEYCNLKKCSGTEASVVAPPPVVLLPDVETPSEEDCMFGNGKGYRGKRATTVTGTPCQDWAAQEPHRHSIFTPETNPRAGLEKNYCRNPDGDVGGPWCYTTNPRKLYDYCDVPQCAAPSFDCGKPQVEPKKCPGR
Sequence of Plasminogen (P00747 581-810 limits assumed): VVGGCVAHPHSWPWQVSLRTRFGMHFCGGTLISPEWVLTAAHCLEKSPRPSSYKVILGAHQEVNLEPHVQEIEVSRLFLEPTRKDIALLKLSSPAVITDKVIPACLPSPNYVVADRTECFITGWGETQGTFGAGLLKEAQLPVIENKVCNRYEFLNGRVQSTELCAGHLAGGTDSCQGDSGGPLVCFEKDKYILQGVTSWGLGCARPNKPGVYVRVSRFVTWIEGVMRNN
Sequence of Tissue-type plasminogen activator (P00750 whole entry): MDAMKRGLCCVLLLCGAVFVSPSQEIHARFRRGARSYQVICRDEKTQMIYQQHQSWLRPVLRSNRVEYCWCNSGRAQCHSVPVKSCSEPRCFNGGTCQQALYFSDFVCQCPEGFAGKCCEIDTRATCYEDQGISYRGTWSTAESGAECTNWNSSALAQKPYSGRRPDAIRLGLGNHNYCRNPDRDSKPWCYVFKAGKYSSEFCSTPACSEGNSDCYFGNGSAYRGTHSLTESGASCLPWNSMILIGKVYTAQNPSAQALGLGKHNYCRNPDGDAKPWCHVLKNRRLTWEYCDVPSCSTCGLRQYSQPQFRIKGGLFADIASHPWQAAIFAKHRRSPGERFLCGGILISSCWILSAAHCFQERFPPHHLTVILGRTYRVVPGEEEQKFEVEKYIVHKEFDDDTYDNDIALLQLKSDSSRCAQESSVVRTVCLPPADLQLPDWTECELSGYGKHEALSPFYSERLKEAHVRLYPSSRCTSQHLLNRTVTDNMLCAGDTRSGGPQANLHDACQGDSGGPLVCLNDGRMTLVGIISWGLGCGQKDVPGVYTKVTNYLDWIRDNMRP
Sequence of Chymotrypsinogen B (P17538 34-164 limits assumed, other chains not shown): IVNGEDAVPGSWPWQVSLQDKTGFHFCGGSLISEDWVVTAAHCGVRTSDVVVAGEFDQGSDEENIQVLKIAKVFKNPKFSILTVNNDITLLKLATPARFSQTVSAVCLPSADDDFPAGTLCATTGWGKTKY
Sequence of Chymotrypsinogen B (P17538 167-263 limits assumed, other chains not shown): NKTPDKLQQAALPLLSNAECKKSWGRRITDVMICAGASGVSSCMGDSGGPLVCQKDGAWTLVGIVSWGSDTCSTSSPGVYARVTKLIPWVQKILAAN
Sequence of Coagulation factor IX (P00740 47-191 limits assumed): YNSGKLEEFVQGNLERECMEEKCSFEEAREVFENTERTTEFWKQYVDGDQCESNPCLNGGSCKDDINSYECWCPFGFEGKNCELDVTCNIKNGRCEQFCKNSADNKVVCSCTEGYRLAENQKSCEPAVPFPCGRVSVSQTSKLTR
Sequence of Coagulation factor IX (P00740 227-461 limits assumed): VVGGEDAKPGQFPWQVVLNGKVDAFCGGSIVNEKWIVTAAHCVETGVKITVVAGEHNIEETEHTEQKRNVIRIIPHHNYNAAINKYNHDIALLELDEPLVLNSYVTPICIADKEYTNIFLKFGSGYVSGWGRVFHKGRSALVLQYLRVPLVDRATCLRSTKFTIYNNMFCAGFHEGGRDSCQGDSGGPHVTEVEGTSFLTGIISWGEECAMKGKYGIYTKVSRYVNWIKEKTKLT
Sequence of Coagulation factor X (Homo sapiens, UniProt P00742) (P00742 41-179 limits assumed): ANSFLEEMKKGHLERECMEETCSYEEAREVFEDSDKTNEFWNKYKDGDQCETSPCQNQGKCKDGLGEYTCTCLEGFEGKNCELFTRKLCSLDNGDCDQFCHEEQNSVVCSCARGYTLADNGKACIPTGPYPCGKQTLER
Sequence of Coagulation factor X (Homo sapiens, UniProt P00742) (P00742 235-488 limits assumed): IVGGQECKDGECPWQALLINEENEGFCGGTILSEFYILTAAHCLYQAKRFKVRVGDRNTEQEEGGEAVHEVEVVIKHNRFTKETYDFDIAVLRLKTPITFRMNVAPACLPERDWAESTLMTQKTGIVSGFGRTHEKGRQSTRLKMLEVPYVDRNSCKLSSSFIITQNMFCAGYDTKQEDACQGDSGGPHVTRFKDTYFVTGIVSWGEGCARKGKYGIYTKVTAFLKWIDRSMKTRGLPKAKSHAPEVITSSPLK
Sequence of Vitamin K-dependent protein C (P04070 43-197 limits assumed): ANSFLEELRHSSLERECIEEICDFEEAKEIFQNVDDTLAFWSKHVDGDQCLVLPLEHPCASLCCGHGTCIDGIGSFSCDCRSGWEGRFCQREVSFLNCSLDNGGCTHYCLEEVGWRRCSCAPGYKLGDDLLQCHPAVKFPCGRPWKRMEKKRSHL
Sequence of Vitamin K-dependent protein C (P04070 212-461 limits assumed): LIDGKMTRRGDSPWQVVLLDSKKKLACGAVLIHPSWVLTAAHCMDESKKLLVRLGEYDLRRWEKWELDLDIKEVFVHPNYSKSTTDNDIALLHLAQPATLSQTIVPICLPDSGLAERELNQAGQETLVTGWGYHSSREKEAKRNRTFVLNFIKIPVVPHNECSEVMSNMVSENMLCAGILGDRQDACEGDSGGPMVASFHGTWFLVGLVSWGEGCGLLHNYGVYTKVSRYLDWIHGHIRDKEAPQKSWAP

pKi (Coagulation factor X [1]): 8.52
Compound: COc1ccc(-n2nc(C#N)c3[nH]c(=O)n(-c4ccc(-c5ccccc5S(C)(=O)=O)cc4F)c(=O)c32)cc1
2aPTT [2]: 197 µM

pKi (Coagulation factor X [1]): 8.55
Compound: COc1ccc(-n2nc(C(F)(F)F)c3c(C)nn(-c4ccc(-c5ccccc5S(N)(=O)=O)cc4)c(=O)c32)cc1

2PT [17]: 1.8 µM | 2PT [5]: 2.2 µM
Compound: COc1ccc(-n2nc(C(N)=O)c3ncn(-c4ccc(-c5ccccc5CN5CCCC5)cc4)c(=O)c32)cc1 [listing 2 of 2 here]

pKi (Coagulation factor X [1]): 7.66
Compound: COc1ccc(-n2nc(CN)c3ncn(-c4ccc(-c5ccccc5S(N)(=O)=O)cc4)c(=O)c32)cc1

pKi (Coagulation factor IX): < 4.82 | pKi (Prothrombin): 5.96 | pKi [8]: < 4.89 | Ki (Trypsin): > 2500 nM | pKi [9]: 4.31 | pKi (Plasminogen): < 4.82 | pKi [10]: < 4.48 | pKi (Coagulation factor VII): < 4.82 | pKi (Chymotrypsinogen B): 5.69 | pKi (Coagulation factor X [1]): 8.77
Compound: COc1ccc(-n2nc(C#N)c3ncn(-c4ccc(-c5ccccc5CN5CCCC5)cc4)c(=O)c32)cc1

half-life [12]: 5.1 h | Vd [13]: 4.9 L/kg | clearance [14]: 12.7 mL/min/kg | Papp [15]: 15 ×10⁻⁶ cm/s | bioavailability [16]: 96%
Compound: COc1ccc(-n2nc(C(N)=O)c3ncn(-c4ccc(-c5ccccc5CN5CCCC5)cc4F)c(=O)c32)cc1.O=C(O)C(F)(F)F

pKi (Coagulation factor X [1]): 8.72
Compound: COc1ccc(-n2nc(C#N)c3ncn(-c4ccc(-c5ccccc5S(N)(=O)=O)cc4)c(=O)c32)cc1
2aPTT [2]: 5.8 µM

pKi (Coagulation factor IX): < 4.82 | pKi (Coagulation factor X [7]): 8.92 | pKi (Prothrombin): 5.74 | pKi [8]: < 4.89 | Ki (Trypsin): > 2500 nM | pKi [9]: < 4.12 | pKi (Plasminogen): < 4.82 | pKi [10]: < 4.48 | pIC50 (Oryctolagus cuniculus [18]): < 6.00 | pKi (Coagulation factor VII): < 4.82 | pKi (Chymotrypsinogen B): 6.28 | pKi (Coagulation factor X [1]): 9.13 | fraction unbound [6]: 0.15
Compound: COc1ccc(-n2nc(C(N)=O)c3ncn(-c4ccc(-c5ccccc5CN5CCCC5)cc4F)c(=O)c32)cc1 [listing 2 of 2 here]
inhibition in vivo at 4.6 µmol/kg/h (Oryctolagus cuniculus [18]; iv): 33% | 2aPTT [2]: 3.9 µM

pKi (Coagulation factor X [1]): 8.44
Compound: CCOC(=O)c1nn(-c2ccc(OC)cc2)c2c(=O)n(-c3ccc(-c4ccccc4CN4CCCC4)cc3F)cnc12

half-life [12]: 8.3 h | Vd [13]: 75 L/kg | clearance [14]: 113 mL/min/kg | Papp [15]: 3.1 ×10⁻⁶ cm/s | bioavailability [16]: 77%
Compound: COc1ccc(-n2nc(C#N)c3ncn(-c4ccc(-c5ccccc5CN5CCCC5)cc4)c(=O)c32)cc1.O=C(O)C(F)(F)F

The next lines start with the molecule.

Compound: CCOC(=O)c1nn(-c2ccc(OC)cc2)c2c(=O)n(-c3ccc(-c4ccccc4CN4CCCC4)cc3)cnc12
pKi (Coagulation factor X [1]): 8.42 | 2aPTT [2]: 1.8 µM

Compound: COc1ccc(-n2nc(C#N)c3nc(C)n(-c4ccc(-c5ccccc5CN(C)C)cc4)c(=O)c32)cc1
pKi (Coagulation factor X [1]): 8.74

Compound: COc1ccc(-n2nc(Cn3cnnn3)c3nc(C)n(-c4ccc(-c5ccccc5CN5CCCC5)cc4)c(=O)c32)cc1
pKi (Coagulation factor X [1]): 8.85

Compound: COC(=O)c1nn(-c2ccc(OC)cc2)c2c(=O)n(-c3ccc(-c4ccccc4S(N)(=O)=O)cc3F)cnc12
pKi (Coagulation factor X [1]): 8.74

Compound: CN(C)Cc1nccn1-c1ccc(NC(=O)c2cc(C(F)(F)F)nn2-c2ccc3onc(N)c3c2)c(F)c1.Cl [RAZAXABAN HYDROCHLORIDE]
T1/2 (Canis familiaris [3]): 3.4 h | Vdss (Canis familiaris [4]): 5.3 L/kg | 2PT [5]: 2.1 µM | fraction unbound [6]: 0.07

Compound: COc1ccc(-n2nc(Cn3ncnn3)c3nc(C)n(-c4ccc(-c5ccccc5CN5CCCC5)cc4)c(=O)c32)cc1
2PT [5]: 6.5 µM | pKi (Coagulation factor X [1]): 8.72 | 2aPTT [2]: 20.1 µM

Compound: COc1ccc(-n2nc(C(N)=O)c3ncn(-c4ccc(-c5ccccc5S(N)(=O)=O)cc4)c(=O)c32)cc1
pKi (Coagulation factor X [1]): 8.77 | 2aPTT [2]: 8.7 µM

Compound: COc1ccc(-n2nc(C(N)=O)c3ncn(-c4ccc(-c5ccccc5CN5CCCC5)cc4)c(=O)c32)cc1 [listing 1 of 2 here]
pKi (Coagulation factor IX): < 4.39 | pKi (Coagulation factor X [7]): 9.00 | pKi (Prothrombin): 5.80 | pKi [8]: < 4.89 | Ki (Trypsin): > 4200 nM | pKi [9]: < 4.12 | pKi (Plasminogen): < 4.82 | pKi [10]: < 4.48 | pKi (Coagulation factor VII): < 4.82 | pKi (Chymotrypsinogen B): 5.10 | fraction unbound [6]: 0.23 | ID50 (Oryctolagus cuniculus [11]): 5.5 µmol/kg/h | pIC50 (Oryctolagus cuniculus [11]; Oryctolagus cuniculus): 5.92 | 2aPTT [2]: 4 µM

Compound: COc1ccc(-n2nc(C(F)(F)F)c3c(C)nn(-c4ccc(-c5ccccc5CN5CCCC5)cc4)c(=O)c32)cc1
2PT [5]: 62 µM | pKi (Coagulation factor X [1]): 8.55 | 2aPTT [2]: 53 µM

Compound: COc1ccc(-n2nc(C#N)c(N)c2C(=O)Nc2ccc(-c3ccccc3S(C)(=O)=O)cc2F)cc1
pKi (Coagulation factor X [1]): 8.08

Compound: COc1ccc(-n2nc(C(F)(F)F)cc2C(=O)Nc2ccc(-c3ccccc3S(C)(=O)=O)cc2F)cc1
2aPTT [2]: 104 µM

Compound: COc1ccc(-n2nc(C(N)=O)c3ncn(-c4ccc(-c5ccccc5CN5CCCC5)cc4)c(=O)c32)cc1.O=C(O)C(F)(F)F
half-life [12]: 5.4 h | Vd [13]: 3.9 L/kg | clearance [14]: 9.17 mL/min/kg | Papp [15]: 12 ×10⁻⁶ cm/s | bioavailability [16]: 94%

Compound: COc1ccc(-n2nc(C(N)=O)c3ncn(-c4ccc(-c5ccccc5S(N)(=O)=O)cc4F)c(=O)c32)cc1
pKi (Coagulation factor X [1]): 8.92 | 2aPTT [2]: 9.8 µM

Compound: COC(=O)c1nn(-c2ccc(OC)cc2)c2c(=O)n(-c3ccc(-c4ccccc4S(N)(=O)=O)cc3)cnc12
pKi (Coagulation factor X [1]): 8.55 | 2aPTT [2]: 7.1 µM

Compound: COc1ccc(-n2nc(C#N)c3ncn(-c4ccc(-c5ccccc5CN(C)C)cc4)c(=O)c32)cc1
pKi (Coagulation factor X [1]): 8.68

Compound: COc1ccc(-n2nc(C(N)=O)c3ncn(-c4ccc(-c5ccccc5CN5CC[C@@H](O)C5)cc4)c(=O)c32)cc1
2PT [5]: 3.6 µM | pKi (Coagulation factor X [1]): 8.82 | 2aPTT [2]: 5 µM

Compound: COc1ccc(-n2nc(C(N)=O)c3ncn(-c4ccc(-c5ccccc5CN5CCCC5)cc4F)c(=O)c32)cc1 [listing 1 of 2 here]
2PT [17]: 1.6 µM | 2PT [5]: 3.4 µM

Compound: COc1ccc(-n2nc(Cn3ccnc3)c3nc(C)n(-c4ccc(-c5ccccc5CN5CCCC5)cc4)c(=O)c32)cc1
pKi (Coagulation factor X [1]): 8.68

Compound: CCOC(=O)c1nn(-c2ccc(OC)cc2)c2c(=O)n(-c3ccc(-c4ccccc4CO)cc3)cnc12
pKi (Coagulation factor X [1]): 7.35

Compound: COc1ccc(-n2nc(C(=O)O)c3ncn(-c4ccc(-c5ccccc5S(N)(=O)=O)cc4)c(=O)c32)cc1
pKi (Coagulation factor X [1]): 7.42
